Data on one compound can be found in ChEMBL document CHEMBL4382230, “Structure-activity relationships, biological evaluation and structural studies of novel pyrrolonaphthoxazepines as antitumor agents” (Eur J Med Chem, 2019).

Active and inactive are the calls of the source. The rule behind the calls is not given here.

Data set [1] relates to HL-60. The data set can be described thus: Induction of autophagy in serum starved human HL60 cells assessed as increase in LC3B-2 levels at 10 uM after 105 mins by immunoblot analysis. The format is functional, cell-based. An outline of the steps:
(§1)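 HL-60 in serum-supplemented RPMI 1640, or starved in Earle's Balanced Salts for 15 min beforehand, then treated with 10 μM compound with or without 40 μM chloroquine for 1 h 45 min or 16 h. LC3B-II measured by immunoblot, densitometry normalized to actin, three independent experiments, Student's T-test.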

Data set [2] has as its system B16-F10. The data set can be described thus: Cytotoxicity against mouse B16F10 cells assessed as reduction in cell survival at 0.1 to 10 uM after 18 hrs by MTT assay. The data set is classed as functional, cell-based. The procedure, abridged: (§2)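 Seeded at 2,500 cells/well in medium with 10% serum. After adhesion, exposed to 0.1, 1 and 10 μM in medium with 5% serum for 18 h. Medium then replaced with fresh medium containing 1.2 mM MTT for 4 h; formazan dissolved in DMSO, absorbance at 540 nm. Results given as % of basal response.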
In general terms: Formazan colour is commonly taken as a measure of viable cells.

Data set [3] deals with HL-60. The data set can be described thus: Cytotoxicity against human HL60 cells assessed as reduction in cell viability after 72 hrs by alamar blue assay. The data set is classed as functional, cell-based. The note with it: HL-60, 72 h. The procedure, abridged:
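HL-60 at 300,000 cells/ml treated in triplicate with compound or vehicle (0.1% v/v DMSO) for 72 h. Cells then incubated in 10% (v/v) AlamarBlue and fluorescence read at excitation 544 nm, emission 590 nm. IC50 is the mean of at least three separate determinations.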
Background: Resazurin is reduced to fluorescent resorufin, in cell work by metabolically active cells.

In data set [4] the test system is Ca9-22. As to the kind of experiment: Cytotoxicity against human Ca9-22 cells after 48 hrs by MTT assay. The data set is classed as functional, cell-based. To be noted: Ca9-22, 48 h.
Data set [5] deals with HCC827. The data set can be described thus: Induction of apoptosis in human HCC827 cells assessed as increase in p21 expression at 10 uM after 18 hrs by Western blot analysis. The data set is classed as functional, cell-based. An outline of the steps: (§3)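 PC9 and HCC827 maintained in DMEM with 10% FBS, then exposed to 10 μM compound for 18 h in 5% serum. Caspase 3 activation and cell cycle proteins examined by western blot.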

The subject of data set [6] is SCC-4. The data set can be described thus: Induction of apoptosis in human SCC4 cells at 500 nM after 48 hrs by Annexin V/propidium iodide staining-based flow cytometric analysis relative to control. The format is functional. The procedure, abridged:
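Seeding density: NCI-H929 and Ca9.22 at 30×10^4 cells/mL, SCC4 at 15×10^4 cells/mL. Cells exposed 48 h to compound (500 nM; 50 μM in SCC4 for one compound) or vehicle (1% EtOH v/v). Annexin V/PI staining, flow cytometry, 10,000 cells gated on vehicle-treated cells. Three independent experiments, mean ± S.E.M, T-test.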
For orientation: Flow cytometry measures light scatter and fluorescence of single cells or particles in a stream.

Data set [7] deals with NB-4. As to the kind of experiment: Cell cycle arrest in human NB4 cells assessed as accumulation of cells at G1 phase after 24 hrs by propidium iodide staining-based flow cytometric analysis. The data set is classed as functional. The procedure, abridged:
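NB4 cultured at 37 °C, 5% CO2 in RPMI-1640 with 10% heat-inactivated FBS. Treated at 50 and 100 nM, 1 and 10 μM for 24 h. Cells fixed/permeabilized in 70% ethanol overnight at 4 °C, then given RNase and 20 μg/ml PI for 30 min. Doublets excluded, 20,000 events per sample; cell-cycle phase distribution analysed.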

Data set [8] deals with NCI-H929. The data set can be described thus: Cytotoxicity against human NCI-H929 cells after 48 hrs by MTT assay. The format is functional, cell-based. The note with it: NCI-H929, 48 h. An outline of the steps: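 Cells (NCI-H929 in RPMI-1640 GlutaMAX; SCC4 in DMEM GlutaMAX; 10% FBS, 37 °C, 5% CO2) treated with increasing concentrations for 48 h. IC50 is the mean of three independent experiments.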

Data set [9] has as its system GISTT1. The data set can be described thus: Cytotoxicity against human GISTT1 cells assessed as reduction in cell viability at 1 uM after 48 hrs by alamar blue assay. The data set is classed as functional, cell-based. The procedure, abridged: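 GIST-T1 seeded at 4000 cells/well, exposed to 1 or 10 μM for 48 h; viability read by AlamarBlue.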
The subject of data set [10] is HCC827. As to the kind of experiment: Induction of apoptosis in human HCC827 cells assessed as increase in caspase-3 expression at 10 uM after 18 hrs by Western blot analysis. The format is functional, cell-based. An outline of the steps:
as §3

Data set [11] deals with NIH3T3. The data set can be described thus: Cytotoxicity against mouse NIH/3T3 cells after 48 hrs by MTT assay. The data set is classed as cell-based. To be noted: NIH3T3, 48 h. An outline of the steps: (§4)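 Cells seeded at 12,000 to 17,000 per well depending on line, incubated overnight, then given serial dilutions of ligand for 48 h. MTT at 2.5 mg/mL added for 4 h at 37 °C, formazan solubilized overnight (10% SDS, 45% dimethylformamide, pH 5.5), absorbance read at 595/690 nm. IC50 from log-dose response curves; mean ± SE of three independent assays.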

Data set [12] has as its system B16-F1. The data set can be described thus: Cytotoxicity against mouse B16-F1 cells assessed as reduction in cell survival at 0.1 to 10 uM after 18 hrs by MTT assay. The data set is classed as functional, cell-based. The procedure, abridged:
as §2

Data set [13] in a line: Cytotoxicity against human A2780AD cells after 48 hrs by MTT assay. The format is functional, cell-based. The procedure, abridged:
as §4

Data set [14] deals with HL-60. The data set can be described thus: Induction of autophagy in human HL60 cells assessed as increase in LC3B-2 levels at 10 uM after 105 mins in presence of lysosomal inhibitor chloroquine by immunoblot analysis. The data set is classed as functional, cell-based. The procedure, abridged: as §1
Data set [15] deals with Tubulin (Homo sapiens) (UniProt P68371+Q9H4B7+P0DPH7+P68366+Q13509+Q71U36+P04350+Q3ZCM7+P07437+P68363+Q9BQE3+Q6PEY2+Q13885+Q9BVA1+Q9BUF5). The data set can be described thus: Binding affinity to tubulin (unknown origin) by analytical ultracentrifugation.
For data set [16], the system named is Ca9-22. The data set can be described thus: Cytotoxicity against human Ca9-22 cells after 24 hrs by MTT assay. The format is functional, cell-based. To be noted: Ca9-22, 24 h.
The test system of data set [17] is HCC827. The data set can be described thus: Cytotoxicity against human HCC827 cells assessed as reduction in cell survival at 0.1 to 10 uM after 50 to 60 hrs by MTT assay. The data set is classed as functional, cell-based.
The subject of data set [18] is PC-9. As to the kind of experiment: Induction of apoptosis in human PC9 cells assessed as increase in p21 expression at 10 uM after 18 hrs by Western blot analysis. The format is functional, cell-based. An outline of the steps: as §3
Data set [19] is described as follows: Chemical stability of compound in pH 3 aqueous solution assessed as compound remaining after 24 hrs by HPLC analysis. The data set is classed as physicochemical. To be noted: read-out: Stability.
Data set [20] concerns A2780. As to the kind of experiment: Cytotoxicity against human A2780 cells after 48 hrs by MTT assay. The format is functional, cell-based. To be noted: A2780, 48 h. An outline of the steps: as §4

As to `CC(=O)OC1=C(c2cccc3ncccc23)Oc2cc3ccccc3cc2-n2cccc21`, the result in data set [1], in data set [2], in [5], in data set [9], in [10] and in data set [12] was Active. Also, the outcome in [14] and in data set [18] was Active. Further, the IC50 (in general, the concentration that inhibits the measured activity by half) in [3] came out at 294 nM; in data set [4] it was 13400 nM; in data set [8] it was 363 nM; in [11], 42 nM; in [13], 92 nM; in [16], 31600 nM. The same compound gave an IC50 in data set [20] of 80 nM. Besides, the values for the Activity in [6] and in data set [7] were over 40% and “Dose-dependent effect”, respectively. Besides, the Kb in data set [15] worked out at 7 ×10⁷ /M. Moreover, the result in data set [17] was inactive. Further, in data set [19], the remaining at 24 h was determined as 65%.
